Reference: article PMC12675685 (Parasitology Research, 2025)
Entries after “also recorded” stand apart in the source; their conditions may differ. Counter-ions that a name gives are not always drawn. Like-named read-outs stand apart in the source and are kept apart here.

Key:
Babesia sp. Xinjiang = experiment: Anti-proliferation assay in Babesia sp. Xinjiang; assay type: cell-based; conditions: for inhibitory effect on BxjG5 proliferation: concentrations increased to 200 μM, data not shown; for inhibition of BxjG5 growth in vitro, in words: 48, 72 and 96 h
Summary of the method: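 Monoclonal BxjG5 line grown in RPMI 1640 with 20% FBS and 5% fresh sheep RBCs, 37 °C, humidified 5% CO2. Cultures seeded at 1% parasitemia with serial dilutions in medium (200 μΜ to 0.005 μΜ), run 48, 72 or 96 h, with drug-containing medium renewed every 48 h. DMSO controls (≤0.4%). Parasitemia counted on Giemsa smears (2,000–4,000 RBCs), inhibition taken relative to control, and curves fitted. Three experiments, triplicate wells.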

MDOK cells = experiment: Cytotoxicity on host cells; assay type: cell-based, sheep; conditions: for toxicity to MDOK cells, relative level: compared among the tested compounds; for IC50: read-out: IC50 in MDOK cells, CCK-8
Babesia microti = experiment: In vivo anti-Babesia activity in B. microti-infected BALB/c mice; conditions: for effect on B. microti parasite burden in vivo, in words: furamidine 2 mg/kg bw, BIX-01294 10 mg/kg bw, DA 30 mg/kg bw i.p.
Babesia divergens = conditions: cited from earlier work; for IC50: read-out: IC50 on B. divergens, ref Nehrbass-Stuedli et al. [2011]
Plasmodium falciparum = conditions: read-out: IC50 against Plasmodium falciparum; ref Malmquist et al. [2012]; cited from earlier work
Babesia duncani = experiment: In vivo anti-Babesia activity in B. duncani-infected hamsters; design: species or system LVG Golden Syrian Hamsters; conditions: for effect on B. duncani growth in vivo, in words / day post-treatment on which mortality reached 100% / mean parasitemia (parasite burden): furamidine 2 mg/kg bw; for effect on B. duncani growth in vivo, in words: BIX-01294 7.35 mg/kg bw i.p.; for day post-treatment on which mortality reached 100% / mean parasitemia (parasite burden): i.p. daily for five days, BIX-01294 7.35 mg/kg bw
Summary of the method: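 Twenty 12-week-old hamsters were infected i.p. with 2,500 B. duncani-infected RBCs and split randomly into four equal groups. Dosing began once parasites appeared on Giemsa smears (parasitemia ≈ 1%): 200 μl i.p. daily for five days of vehicle (DMSO/PBS 1:1), test compounds or diminazene aceturate 20 mg/kg bw. Parasitemia was followed on smears and survival recorded. Groups were compared by one-way ANOVA with Tukey–Kramer.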

[1] = In vivo safety evaluation of furamidine in healthy BALB/c mice; conditions: 2 mg/kg bw i.p. daily for 5 consecutive days
Summary of the method: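 Healthy female BALB/c mice, 6–8 weeks old (n = 5/group), received vehicle (DMSO/PBS) or test compound i.p. daily for 5 days. Clinical signs were checked twice daily and weight each morning before dosing. Blood was taken retro-orbitally under isoflurane 24 h after the last dose: EDTA-K2 blood for haematology, serum for biochemistry. Livers were fixed in 4% paraformaldehyde and stained with H&E.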

B. microti = conditions: ref Nehrbass-Stuedli et al. [2011], cited from earlier work
[2] = Babesia, 48 h, read-out: IC50 in Babesia sp. Xinjiang
[3] = Babesia, 72 h, read-out: IC50 in Babesia sp. Xinjiang
[4] = Babesia, 96 h, read-out: IC50 in Babesia sp. Xinjiang
[5] = Babesia, 96 h, read-out: IC50 on BxjG5 growth

Question: Which results are given for `CCN(CC)Cc1cc(Nc2ccnc3cc(Cl)ccc23)ccc1O` [Amodiaquine]?
Answer: IC50 (Babesia sp. Xinjiang; [2]): 33.2 ± 2.19 µM; IC50 (Babesia sp. Xinjiang; [3]): 23.9 ± 1.47 µM; IC50 (Babesia sp. Xinjiang; [4]): 26.6 ± 1.49 µM; IC50 (Babesia sp. Xinjiang; [5]): ~26 µM; toxicity to MDOK cells, relative level (MDOK cells): intermediate levels

Question: With `COc1cc2nc(N3CCCN(C)CC3)nc(NC3CCN(Cc4ccccc4)CC3)c2cc1OC` [BIX-01294] as the compound, how does the IC50 (Babesia sp. Xinjiang; [2]) read?
Answer: 0.47 ± 0.1 µM

Question: And the IC50 (Babesia sp. Xinjiang; [3])?
Answer: 0.35 µM

Question: What about the IC50 (Babesia sp. Xinjiang; [4]) of the same compound?
Answer: 0.29 µM

Question: And the IC50 (Babesia sp. Xinjiang; [5])?
Answer: 0.29 to 0.47 µM

Question: And the “effect on B. microti parasite burden in vivo, in words” value (Babesia microti)?
Answer: did not appear to inhibit Babesia growth in vivo

Question: What about the “inhibitory activity against B. divergens in vitro, in words” value (Babesia divergens; ref Vanheer and Kafsack [2021]) of the same compound?
Answer: moderate inhibitory activity

Question: And the IC50 (Plasmodium falciparum)?
Answer: 75 ± 36 nM

Question: And the “effect on B. duncani growth in vivo, in words” value (Babesia duncani)?
Answer: did not appear to inhibit Babesia growth in vivo

Question: What about the “day post-treatment on which mortality reached 100%” value (Babesia duncani) of the same compound?
Answer: 2 days

Question: And the “mean parasitemia (parasite burden)” value (Babesia duncani)?
Answer: approximately 20%

Question: For `CN1C(=O)[C@@]23C[C@]4([C@]56C[C@@]78SS[C@@](CO)(C(=O)N7[C@H]5Nc5ccccc56)N(C)C8=O)c5ccccc5N[C@@H]4N2C(=O)[C@]1(CO)SS3` [Chaetocin], which IC50 (Babesia sp. Xinjiang; [2]) is on record?
Answer: > 200 µM

Question: What about the IC50 (Babesia sp. Xinjiang; [3]) of the same compound?
Answer: > 200 µM

Question: And the IC50 (Babesia sp. Xinjiang; [4])?
Answer: > 200 µM

Question: What about the “inhibitory effect on BxjG5 proliferation” value (Babesia sp. Xinjiang) of the same compound?
Answer: did not observe any obvious inhibitory effect

Question: What about the “inhibition rate on MDOK cells” value (MDOK cells; concentrations exceeded 10 μM) of the same compound?
Answer: greater than 70%

Question: With `CC(=O)NCC(=O)O.CC(=O)NCC(=O)O.N=C(N)c1ccc(N=NNc2ccc(C(=N)N)cc2)cc1` [DA, Diminazene Aceturate] as the compound, how does the “effect on B. microti parasite burden in vivo, in words” value (Babesia microti) read?
Answer: effectively decreased the parasite burden

Question: What about the “deaths until day 43 posttreatment” value (Babesia duncani; DA 20 mg/kg bw i.p. daily for five days) of the same compound?
Answer: 0/4

Question: Which “inhibition of BxjG5 growth in vitro, in words” value (Babesia sp. Xinjiang) does the source give for `N=C(N)c1ccc(-c2ccc(-c3ccc(C(=N)N)cc3)o2)cc1` [Furamidine] here?
Answer: effectively inhibit BxjG5 growth in vitro at nanomolar concentrations

Question: And the IC50 (Babesia sp. Xinjiang; [2])?
Answer: 0.03 µM

Question: What about the IC50 (Babesia sp. Xinjiang; Babesia, read-out: IC50 on BxjG5) of the same compound?
Answer: 0.02 µM

Question: And the “complete suppression of parasitemia up to day” value (Babesia microti; furamidine 2 mg/kg)?
Answer: 50 dpi

Question: What about the “day posttreatment on which parasitemia peaked” value (Babesia microti; furamidine 2 mg/kg bw i.p.) of the same compound?
Answer: 3 days

Question: And the “body weight gain versus vehicle control” value [1]?
Answer: no significant difference

Question: What about the “hematological and biochemical analyses versus vehicle control” value [1] of the same compound?
Answer: no significant differences

Question: And the “liver histopathology (H&E)” value [1]?
Answer: appeared normal

Question: What about the IC50 (Babesia divergens; strain 1903) of the same compound?
Answer: 36.8 nM

Question: And the IC50 (Babesia divergens; strain 4201)?
Answer: 35.8 nM

Question: And the “complete suppression of parasites through” value (B. microti; 3.125 mg/kg)?
Answer: 13 days

Question: And the “anti-parasite activity in B. microti-infected NMRI mouse model, in words” value (B. microti; 25 mg/kg)?
Answer: totally cure

Question: And the “toxicity to MDOK cells, relative level” value (MDOK cells)?
Answer: intermediate levels

Question: What about the IC50 (MDOK cells; 24 h) of the same compound?
Answer: 98.81 ± 0.6 µM

Question: And the IC50 (MDOK cells; 48 h)?
Answer: 45.36 ± 0.43 µM

Question: And the IC50 (MDOK cells; 72 h)?
Answer: 43.01 ± 0.24 µM

Question: And the “effect on B. duncani growth in vivo, in words” value (Babesia duncani)?
Answer: effectively inhibited the growth; also recorded: did not completely eliminate parasites

Question: What about the “day post-treatment on which mortality reached 100%” value (Babesia duncani) of the same compound?
Answer: 6 days

Question: What about the “mean parasitemia (parasite burden)” value (Babesia duncani) of the same compound?
Answer: less than 10%

Question: With `CCCc1cc(C)[nH]c(=O)c1CNC(=O)c1cc(-c2ccnc(N3CCN(C)CC3)c2)cc2c1cnn2C(C)C` [GSK343] as the compound, how does the IC50 (Babesia sp. Xinjiang; [2]) read?
Answer: 7.25 ± 0.75 µM

Question: What about the IC50 (Babesia sp. Xinjiang; [3]) of the same compound?
Answer: 6.88 ± 0.51 µM

Question: And the IC50 (Babesia sp. Xinjiang; [4])?
Answer: 7.04 ± 0.56 µM

Question: Which “inhibitory effect on BxjG5 proliferation” value (Babesia sp. Xinjiang) does the source give for `CCOCC1(COCC)CCC(c2[nH]ncc2CN(C)CCNC)CC1.Cl.Cl.Cl` [GSK3368715] here?
Answer: did not observe any obvious inhibitory effect

Question: And the IC50 (Babesia sp. Xinjiang; read-out: IC50 in Babesia sp. Xinjiang, 48 h incubation, BxjG5)?
Answer: > 200 µM

Question: And the IC50 (Babesia sp. Xinjiang; read-out: IC50 in Babesia sp. Xinjiang, 72 h incubation, BxjG5)?
Answer: > 200 µM

Question: And the IC50 (Babesia sp. Xinjiang; read-out: IC50 in Babesia sp. Xinjiang, 96 h incubation, BxjG5)?
Answer: > 200 µM

Question: What about the IC50 (MDOK cells; 24 h) of the same compound?
Answer: > 100 µM

Question: What about the IC50 (MDOK cells; 48 h) of the same compound?
Answer: > 100 µM

Question: What about the IC50 (MDOK cells; 72 h) of the same compound?
Answer: > 100 µM

Question: Which “inhibition of BxjG5 growth in vitro, in words” value (Babesia sp. Xinjiang) does the source give for `O=C(Nc1cccc(C2=NCCN2)c1)Nc1cccc(C2=NCCN2)c1` [Imidocarb dipropionate] here?
Answer: effectively inhibit BxjG5 growth in vitro at nanomolar concentrations

Question: What about the IC50 (Babesia sp. Xinjiang; [3]) of the same compound?
Answer: 0.03 µM

Question: And the IC50 (Babesia sp. Xinjiang; [4])?
Answer: 0.02 µM

Question: And the “toxicity to MDOK cells, relative level” value (MDOK cells)?
Answer: intermediate levels

Question: Which IC50 (Babesia sp. Xinjiang; [2]) does the source give for `Cc1cn(CCN2CCN(c3ccccc3-c3cc(C#N)cc(C(=O)NCCCN4CCCC4)c3)CC2)c2ccccc12` [LLY-507] here?
Answer: 4.02 ± 0.74 µM

Question: And the IC50 (Babesia sp. Xinjiang; [3])?
Answer: 3.25 ± 0.46 µM

Question: What about the IC50 (Babesia sp. Xinjiang; [4]) of the same compound?
Answer: 2.58 ± 0.63 µM

Question: What about the “inhibition rate on MDOK cells” value (MDOK cells; concentrations exceeded 10 μM) of the same compound?
Answer: greater than 70%

Question: What does the source list for `O=C([C@@H](Cc1cccc(C(F)(F)F)c1)NS(=O)(=O)c1cc(F)c2c(c1)CCNC2)N1CCCC1` [PFI-2 hydrochloride]?
Answer: IC50 (Babesia sp. Xinjiang; [2]): 16.5 ± 0.86 µM; IC50 (Babesia sp. Xinjiang; [3]): 10.7 ± 0.82 µM; IC50 (Babesia sp. Xinjiang; [4]): 17.5 ± 1.09 µM

Question: For `Nc1ncnc2c1ncn2[C@@H]1O[C@H](C[C@@H](N)CC[C@H](N)C(=O)O)[C@@H](O)[C@H]1O` [Sinefungin], which IC50 (Babesia sp. Xinjiang; [2]) is on record?
Answer: 2.14 ± 0.07 µM

Question: And the IC50 (Babesia sp. Xinjiang; [3])?
Answer: 2.25 ± 0.34 µM

Question: And the IC50 (Babesia sp. Xinjiang; [4])?
Answer: 2.89 ± 1.1 µM

Question: What about the “inhibition rate on MDOK cells” value (MDOK cells; concentrations increased to 100 μM) of the same compound?
Answer: < 30%

Question: What does the source list for `CCCc1cc(C)[nH]c(=O)c1CNC(=O)c1cc(-c2ccc(N3CCN(C(C)C)CC3)nc2)cc2c1cnn2C(C)C` [UNC-1999]?
Answer: IC50 (Babesia sp. Xinjiang; [2]): 5.15 ± 1.31 µM; IC50 (Babesia sp. Xinjiang; [3]): 3.88 ± 1 µM; IC50 (Babesia sp. Xinjiang; [4]): 4.7 ± 1.03 µM; inhibition rate on MDOK cells (MDOK cells; concentrations exceeded 10 μM): greater than 70%
